Data as given in ChEMBL document CHEMBL1921684, “Targeting zymogen activation to control the matriptase-prostasin proteolytic cascade” (J Med Chem, 2011).
The source made the active and inactive calls. No cut-off for these calls is given here.

Tests used:
[1] = target: T1, Suppressor of tumorigenicity 14 protein (Homo sapiens) (UniProt Q9Y5Y6); assay: Inhibition of acid-induced matriptase activation in human HaCaT cells using mAb M24 after 30 mins by Western blot analysis; type: cell-based
T1 sequence (whole entry): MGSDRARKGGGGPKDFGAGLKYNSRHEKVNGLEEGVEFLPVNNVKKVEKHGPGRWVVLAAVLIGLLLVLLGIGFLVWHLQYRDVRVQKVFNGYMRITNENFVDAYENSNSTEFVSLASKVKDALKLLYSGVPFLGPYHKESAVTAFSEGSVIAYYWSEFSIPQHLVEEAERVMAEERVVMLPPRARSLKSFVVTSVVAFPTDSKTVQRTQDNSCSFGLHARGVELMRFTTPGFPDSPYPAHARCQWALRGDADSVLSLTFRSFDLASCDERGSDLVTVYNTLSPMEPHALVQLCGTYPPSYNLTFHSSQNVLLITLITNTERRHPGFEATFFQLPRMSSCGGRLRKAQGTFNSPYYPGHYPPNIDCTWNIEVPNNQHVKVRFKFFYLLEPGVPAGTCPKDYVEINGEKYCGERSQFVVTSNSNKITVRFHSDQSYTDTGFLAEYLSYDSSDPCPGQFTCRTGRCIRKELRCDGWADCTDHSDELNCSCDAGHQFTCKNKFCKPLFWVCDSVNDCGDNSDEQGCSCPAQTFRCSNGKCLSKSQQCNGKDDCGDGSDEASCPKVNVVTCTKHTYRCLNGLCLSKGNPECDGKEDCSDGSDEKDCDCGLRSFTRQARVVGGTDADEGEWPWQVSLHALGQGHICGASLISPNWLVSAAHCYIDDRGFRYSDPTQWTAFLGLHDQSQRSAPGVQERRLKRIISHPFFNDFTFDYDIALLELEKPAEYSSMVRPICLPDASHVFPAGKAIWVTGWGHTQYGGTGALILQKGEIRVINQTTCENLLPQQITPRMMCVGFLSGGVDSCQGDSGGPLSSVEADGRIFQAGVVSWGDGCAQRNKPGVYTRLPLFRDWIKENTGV
How it was run: (§1)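 HaCaT keratinocytes (DMEM, 10% FBS) incubated with compound in phosphate buffer pH 6.0 for 30 min at 4 °C, then 20 min at room temperature. Controls were PBS (no activation) and buffer alone. Lysates run non-reduced on 7.5% SDS-PAGE. Immunoblots probed with M24 (total matriptase), M69 (activated matriptase) and a polyclonal anti-prostasin antibody detecting the prostasin-HAI-1 complex.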

[2] = target: T1, Suppressor of tumorigenicity 14 protein (Homo sapiens); assay: Inhibition of acid-induced matriptase activation in human 184A1N4 cells assessed as increase in 70 kDa latent matriptase using mAb M24 after 30 mins by Western blotting; type: cell-based
How it was run: (§2)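 Intact 184 A1N4 cells pre-treated with compound in 150 mM sodium phosphate pH 6.0 for 30 min at 4 °C, then held 20 min at room temperature to drive activation. PBS served as non-activation control and buffer alone as activation control. Cells lysed in PBS with 1 mM DTNB and 1% Triton X-100. Non-reduced, unboiled lysates run on 7.5% SDS-PAGE. Blots probed with M24 (70-kDa latent form, 120-kDa matriptase-HAI-1 complex) or M69 (activated matriptase); triplicate.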

[3] = target: T1, Suppressor of tumorigenicity 14 protein (Homo sapiens); assay: Inhibition of acid-induced matriptase activation in human 184A1N4 cells assessed as decrease in 120 kDa enzyme-HAI-1 complex using mAb M24 at 5 uM after 30 mins by Western blotting relative to untreated control; type: cell-based; how it was run: as §2
[4] = target: T1, Suppressor of tumorigenicity 14 protein (Homo sapiens); assay: Inhibition of acid-induced matriptase activation in human 184A1N4 cell homogenate using mAb M69 after 30 mins by Western blot analysis
How it was run: (§3)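 Insoluble fraction of 184 A1N4 cell homogenates (made in PBS, collected by centrifugation) preincubated with compound in 150 mM sodium phosphate pH 6.0 for 30 min at 4 °C. Activation then induced for 20 min at room temperature. Non-reduced, unboiled samples run on 7.5% SDS-PAGE. Immunoblot probed with mAb M24 (total matriptase) or M69 (activated matriptase); chemiluminescent detection; triplicate.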

[5] = target: T1, Suppressor of tumorigenicity 14 protein (Homo sapiens); assay: Inhibition of acid-induced matriptase activation in human 184A1N4 cells assessed as increase in 70 kDa latent matriptase using mAb M24 at 5 uM after 30 mins by Western blotting; type: cell-based; how it was run: as §2
[6] = target: T2, Suppressor of tumorigenicity 14 protein (Homo sapiens, UniProt Q9Y5Y6); assay: Inhibition of acid-induced matriptase activation in human 184A1N4 cells using mAb M69 by cell-based ELISA like assay
T2 sequence (Q9Y5Y6 whole entry): T1 sequence (whole entry)
How it was run: (§4)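 184 A1N4 cells seeded at 8×10^4 cells/well 24 h ahead. Compound in pH 6.0 sodium phosphate buffer, 30 min at 4 °C, then 20 min at room temperature. Cells fixed in 4% formaldehyde with 0.1% Triton for 20 min. Activated matriptase detected with mAb M69, HRP anti-mouse IgG and TMB; A450. […] Screening used 5 μM final per compound in 1% DMSO.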

[7] = target: T1, Suppressor of tumorigenicity 14 protein (Homo sapiens); assay: Inhibition of acid-induced matriptase activation in human HaCaT cells using mAb M69 after 30 mins by Western blot analysis; type: cell-based; how it was run: as §1
[8] = target: T1, Suppressor of tumorigenicity 14 protein (Homo sapiens); assay: Inhibition of acid-induced matriptase activation in human 184A1N4 cells assessed as decrease in 120 kDa enzyme-HAI-1 complex using mAb M69 after 30 mins by Western blotting; type: cell-based; how it was run: as §2
[9] = target: T1, Suppressor of tumorigenicity 14 protein (Homo sapiens); assay: Inhibition of acid-induced matriptase activation in human 184A1N4 cells assessed as decrease in 120 kDa enzyme-HAI-1 complex using mAb M24 after 30 mins by Western blotting relative to untreated control; type: cell-based; how it was run: as §2
[10] = target: T1, Suppressor of tumorigenicity 14 protein (Homo sapiens); assay: Inhibition of acid-induced matriptase activation in human 184A1N4 cell homogenate using mAb M24 after 30 mins by Western blot analysis; how it was run: as §3
[11] = target: T1, Suppressor of tumorigenicity 14 protein (Homo sapiens); assay: Inhibition of acid-induced matriptase-mediated prostasin activation in human HaCaT cells assessed as decrease in prostatin-HAI-1 complex after 30 mins by Western blot analysis; type: cell-based; how it was run: as §1
[12] = target: T1, Suppressor of tumorigenicity 14 protein (Homo sapiens); assay: Inhibition of acid-induced matriptase activation in human 184A1N4 cells using mAb M69 after 20 mins by Western blotting; type: cell-based; how it was run: as §2
[13] = target: T1, Suppressor of tumorigenicity 14 protein (Homo sapiens); assay: Inhibition of acid-induced matriptase activation in human 184A1N4 cells using mAb M24 after 20 mins by Western blotting; type: cell-based; how it was run: as §2
[14] = target: T1, Suppressor of tumorigenicity 14 protein (Homo sapiens); assay: Inhibition of acid-induced matriptase activation in human 184A1N4 cells using mAb M69 after 20 mins by cell-based ELISA-like assay; how it was run: as §4
[15] = target: T1, Suppressor of tumorigenicity 14 protein (Homo sapiens); assay: Inhibition of acid-induced matriptase activation in human 184A1N4 cells using mAb M69 at 5 uM by cell-based ELISA like assay; how it was run: as §4
[16] = target: T1, Suppressor of tumorigenicity 14 protein (Homo sapiens); assay: Inhibition of acid-induced matriptase activation in human 184A1N4 cells assessed as enzyme-HAI-1 complex using mAb M24 at 5 uM after 30 mins by Western blotting; type: cell-based; how it was run: as §2

Compound	inhibition [4]	IC50 [6] [µM]	inhibition [8]	inhibition [10]	also measured
Cc1nc(N2C(=O)C(O)=C(C(=O)c3cccs3)C2c2cccs2)sc1C (stereo unspecified)	Dose-dependent effect	2.6	Active	Dose-dependent effect	inhibition [1]: Dose-dependent effect; inhibition [2]: Dose-dependent effect; inhibition [3]: Active; inhibition [5]: Active; inhibition [7]: Dose-dependent effect; inhibition [9]: Dose-dependent effect; inhibition [11]: Dose-dependent effect
Cc1nc(N2C(=O)C(O)=C(C(=O)c3ccccc3)C2c2cccs2)sc1C (stereo unspecified)	Dose-dependent effect	21.8		Dose-dependent effect	
[Cl-].[Na+]					inhibition [12]: Dose-dependent effect; inhibition [13]: Dose-dependent effect; inhibition [14]: Dose-dependent effect
O=C(C1=C(O)C(=O)N(c2nccs2)C1c1cccs1)c1cccs1 (stereo unspecified)	Dose-dependent effect	9.8		Dose-dependent effect	inhibition [15]: Active; inhibition [16]: Active
Cc1nc(N2C(=O)C(O)=C(C(=O)c3cccs3)C2c2ccccc2)sc1C (stereo unspecified)	Dose-dependent effect	7	Active	Dose-dependent effect	
